PPC-1+TRAIL kill: compounds killing PPC-1 cancer cells with TRAIL present, primary screen, TRAIL potentiator project, ATPLite luminescence, uHTS. PPC-1 cells + TRAIL, ATPLite viability luminescence. 220,000 tested, 0.41% active. AID 1443, 2008. cell killing (% activity), % at 4 µM or 5 µM;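 active = cell killing above 50% in the first pass at 4 µM, then a duplicate retest at 5 µM averaging 50% or more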;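 note: plate controls were cells with TRAIL plus DMSO for no effect and medium-only wells lacking cells for full effect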
PKD1 inh: inhibitors of human PKD1 kinase, biochemical, fluorescence polarization; Serine/threonine-protein kinase D1 (Homo sapiens), Q15139; PKD1 kinase fluorescence polarization assay; inhibition, % (concentration not given with the values); 200,000 tested, 0.056% active; AID 797, 2007; in the data active = inhibition above about 50%
Target sequence (Q15139 whole entry, looked up): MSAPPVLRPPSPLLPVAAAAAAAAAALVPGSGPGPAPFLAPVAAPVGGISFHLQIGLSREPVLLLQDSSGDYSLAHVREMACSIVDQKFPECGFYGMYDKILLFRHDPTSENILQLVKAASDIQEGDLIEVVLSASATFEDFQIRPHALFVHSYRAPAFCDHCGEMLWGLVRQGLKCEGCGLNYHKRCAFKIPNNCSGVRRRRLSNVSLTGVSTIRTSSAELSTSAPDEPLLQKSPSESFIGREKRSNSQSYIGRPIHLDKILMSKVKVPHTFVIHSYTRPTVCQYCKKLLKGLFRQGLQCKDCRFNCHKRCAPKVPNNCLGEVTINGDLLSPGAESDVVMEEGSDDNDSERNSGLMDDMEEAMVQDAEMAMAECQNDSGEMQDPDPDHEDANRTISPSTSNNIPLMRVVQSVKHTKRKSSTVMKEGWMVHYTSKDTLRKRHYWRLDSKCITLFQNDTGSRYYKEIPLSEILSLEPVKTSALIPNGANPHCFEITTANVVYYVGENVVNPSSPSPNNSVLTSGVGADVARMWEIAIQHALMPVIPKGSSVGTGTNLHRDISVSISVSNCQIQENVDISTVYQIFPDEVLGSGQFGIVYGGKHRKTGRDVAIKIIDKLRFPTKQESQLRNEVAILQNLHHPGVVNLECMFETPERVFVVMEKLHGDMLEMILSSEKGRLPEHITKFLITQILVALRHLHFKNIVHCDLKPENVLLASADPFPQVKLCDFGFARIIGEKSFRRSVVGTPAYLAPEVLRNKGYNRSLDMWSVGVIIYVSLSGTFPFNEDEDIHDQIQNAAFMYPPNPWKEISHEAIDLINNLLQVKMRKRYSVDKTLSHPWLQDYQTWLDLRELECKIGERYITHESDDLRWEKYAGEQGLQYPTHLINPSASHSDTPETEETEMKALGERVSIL
Wee1 stabilizer: Wee1 degradation inhibitors, primary screen, cell-based, HeLa, Wee1K328M-luciferase, luminescence; 220,000 tested, 1.2% active; AID 1321, 2008; reporter increase, % at 5 µM; HeLa Luc-Wee1K328M stability; 100% = proteasome inhibitor MG132 effect;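 active = activation above the mean of all tested compounds plus 3 SD, set per screening run, cut at about 8.8% in these data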;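 note: cells exposed to compound for 20 h before luminescence read; 0% = DMSO alone and 100% = MG132 at 30 µM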
FLuc stim CS: FLuc activators, initial screening, artefact control for FLuc-dependent activation tests, biochemical, ATPlite luminescence; Luciferin 4-monooxygenase (Photinus pyralis), P08659; ATPlite luciferase biochemical, 10 min; 0 = ATP-free wells, 1 = DMSO control; activation factor at 10 µM; 200,000 tested, under 10 active; AID 1027, 2008;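 active = luciferase activation factor, scaled between plate controls, of at least 2 with compound at 10 µM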
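Material: luciferase plus luciferin reagent, cell-free. Medium: PBS buffer for ATP. Also added: ATP substrate, dispensed from a 10.24 µM working solution in PBS. Doses: test compounds dosed from 2 mM stocks in 100% DMSO. Incubation: 10 min post-reagent at room temperature. Technique: light output (luminescence). Read-out basis: luminescence gain marking luciferase activators.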
TRAIL sens C8: viability loss with TRAIL in NB7+C8 cells, primary screen, TRAIL sensitizer project, cell-based, ATPlite luminescence; inhibition (viability loss, TRAIL sensitization), % at 10 µM; 360,000 tested, 1% active; AID 624354, 2012;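 active = compounds causing at least 50% loss of cell viability in the single-dose screen, relative to plate controls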
FLuc inhib CS: firefly luciferase enzyme inhibitors, primary screen, artefact control for luciferase-based inhibitor screens, biochemical, luminescence, ATPLite. Luciferin 4-monooxygenase (Photinus pyralis), P08659. 10 min. inhibition, % at 10 µM. 200,000 tested, 1.5% active;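 active = inhibition above about 50% when tested at 10 µM, limit read from the data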
Numbers without * were called inactive; . = not tested or not shown. This is a sample that favours compounds with a hit; in the whole collection about 2.2% have one here.

SMILES	PPC-1+TRAIL kill	PKD1 inh	Wee1 stabilizer	FLuc stim CS	TRAIL sens C8	FLuc inhib CS
NC1(C#Cc2ccc3c(=O)c4ccccc4sc3c2)CCCCC1	.	.	.	.	12.3	.
Cc1cc(/C=N/NC(=O)c2cccc(F)c2)c(C)n1-c1ccccc1	15.6	-6.2	5.4	0.2	27.2	78.6*
Cn1c(=N)n(CC(=O)c2ccc(Br)cc2)c2ccccc21	.	.	.	.	35.1	.
Cc1cc(C)n(-c2nnc(C)n2/N=C/c2ccccc2O)n1	19.5	-4.8	9.3*	1	-0.2	-2.9
CC(=O)c1c(C)n([O-])c2cc(C)ccc2[n+]1=O	20.9	3.8	-0.2	1	-2.2	-2.9
COc1cc(OC)cc(C(=O)Nn2c(C)nc3ccccc3c2=O)c1	11.7	-21.6	-3.5	1	23.6	-4.2
O=c1cc(CN2CCN(C/C=C/c3ccccc3)CC2)c2cc(O)c(-c3ccccc3)cc2o1	26.2	-3.2	-1.0	1.1	6.6	-5.2
CCC1=C(CC2NCCc3ccccc32)CC2c3cc(OC)c(OC)cc3CCN2C1 (configuration not stated)	.	.	.	.	23.0	.
O=C(Nc1ccccc1Oc1ccccc1)C1CC1	17.2	1.4	10.3*	1	-14.9	-1.6
Cc1ccc(-c2csc3nc(-c4ccncc4)[nH]c(=O)c23)cc1	13.9	.	-1.2	.	15.8	.
COc1ccc(C(=O)n2c(N)nc3ccccc32)cc1OC	.	.	.	.	6.9	.
CCOc1ccc(N=Nc2c(=O)[nH]n3c(=O)cc(C)[nH]c23)cc1	30.1	0.3	-0.5	0.4	36.6	64.2*
O=C(CN1C(=O)c2ccccc2S1(=O)=O)c1ccccc1F	.	.	.	.	46.3*	.
CN=c1scc(C)n1/N=C/c1ccc(O)c(O)c1O	6.5	9.5	7.3	0	39.3	96.6*
COc1cccc2cc(C(C)OC(=O)Nc3ccc(C)cc3)oc12 (configuration not stated)	18.3	6.1	9.1*	1.1	-3.2	-8.2
CC1(C)NC(=O)N(CCOc2ccc([N+](=O)[O-])cc2)C1=O	4.1	1.9	9.6*	1.1	-0.4	-5.3
CCOC(=O)COc1ccc(S(=O)(=O)N2CCN(C(=O)OCC)CC2)cc1	-15.0	-10.7	1.8	1	1.3	-1.2
Cc1scc(C(=O)N/N=C/c2ccco2)c1C	-2.5	-13.0	5.3	0.5	39.0	54.4*
O=C(NCCCSc1ccccc1)c1cc(Cl)ccc1O	.	.	.	.	18.9	.
O=C(NC(=S)Nc1ccccc1O)c1ccc(-c2ccc(Cl)cc2)o1	-9.8	0.5	1.3	1	6.6	-4.8
Cc1cc(C)nc(NC(=NCCc2c[nH]c3ccccc23)NC(=O)C(C)(C)C)n1	6.7	.	4.2	.	12.1	.
C=CCNC(=O)/C(=C/c1cn(-c2ccccc2)nc1-c1cccc([N+](=O)[O-])c1)NC(=O)c1ccccc1	26.1	5.7	-0.5	1	15.4	-3.9
O=C(NCCc1ccccc1)c1cccnc1	24.2	-6.6	0.5	1	7.8	1.8
Cc1cccn2c(CNCCSc3nccn3C)c(C(=O)N3CCCCC3)nc12	4.1	.	8.9*	.	10.7	.
CCOc1ccc(S(=O)(=O)N2CCN(CC(O)COc3cccc([N+](=O)[O-])c3)CC2)cc1 (configuration not stated)	.	.	.	.	-8.4	.
SMILES	PPC-1+TRAIL kill	PKD1 inh	Wee1 stabilizer	FLuc stim CS	TRAIL sens C8	FLuc inhib CS
Cc1cc(C(=O)N2CCN(S(=O)(=O)c3ccccc3F)CC2)c(C)o1	-2.3	-7.2	-1.4	1	-15.2	-2.6
Cc1ccc(CN(c2ccc(C(=O)N3CCOCC3)cc2)S(C)(=O)=O)cc1	-3.2	-16.2	10.0*	1.1	-1.8	-6.7
COc1cccc(C=Nc2cccc3c(=O)[nH][nH]c(=O)c23)c1O	11.3	-0.4	-0.7	0.2	45.5	80.3*
CC(C)Nc1ncnc2c1ncn2[C@H]1CN(Cc2ccc3c(c2)OCO3)C[C@@H](CO)O1	.	.	.	.	-10.2	.
CCCC(=O)N1CCN(c2ccc(NC(=O)c3ccc([N+](=O)[O-])o3)cc2Cl)CC1	35.5	9.1	0.6	1	59.3*	-3.9
CCC(C)N(CC(=O)Nc1cccc(C)c1C)C(=O)CCl (configuration not stated)	8.9	-2.4	2.2	1.1	96.8*	-6.9
CCCCNC(=O)COC(=O)c1ccc(N(C)C)cc1	-2.1	0.1	-2.1	1	5.7	-0.2
CCOc1ccc(C(=O)Nc2ncccc2Cl)cc1	-0.2	4.9	0.3	0.8	7.7	21.0
CCOc1ccc(N(CC(=O)N2CCN(Cc3ccccc3)CC2)S(C)(=O)=O)cc1	.	.	.	.	-16.6	.
CCN(CC)S(=O)(=O)c1cccc(C(=O)N[C@@H](C)c2nc3ccccc3[nH]2)c1	10.6	-0.5	9.9*	1	.	-0.6
COC(=O)c1cccc(NC(=O)c2onc3c2CCCC3)c1	32.2	-13.0	4.0	0.4	29.3	62.3*
O=C(CN1C(=O)c2ccccc2S1(=O)=O)c1ccc(F)cc1	-7.1	.	-2.4	.	31.2	.
CCc1cc2c(=O)c(-c3cnn(-c4ccccc4)c3)c(C)oc2cc1OCC(=O)Nc1ccc(F)c(F)c1	15.4	-4.2	-2.5	1.1	51.8*	-6.6
CCOC(=O)C1=C(C)N(C)C(=S)NC1c1ccc(Cl)cc1 (configuration not stated)	12.6	-4.2	9.9*	1	-3.4	0.1
CCOC(=O)C1=CCN(S(=O)(=O)c2ccccc2Cl)C1c1cccc(F)c1 (configuration not stated)	.	.	.	.	71*	.
Cc1ccc(C(=O)N/N=C\c2sccc2C)cn1	10.5	-4.2	6.2	0.5	14.5	46.7
C[C@@H]1CN([C@@H](C)CO)C(=O)c2cc(NC(=O)C3CCCCC3)ccc2O[C@@H](C)CCCCO[C@@H]1CN(C)Cc1ccncc1	.	.	.	.	-2.7	.
CCNC(=O)COC(=O)c1ccc(-c2nc3ccccc3s2)s1	29.2	2.2	0.6	0.1	10.9	86.7*
O=C1c2cccc(NCCNCCO)c2C(=O)c2cccc(NCCNCCO)c21	.	.	.	.	64.1*	.
O=C(CCCOc1ccc(Br)cc1)Nc1nnc(C2CC2)s1	.	.	.	.	-8.9	.
COCCN(Cc1cc2ccc(C)cc2[nH]c1=O)S(=O)(=O)c1ccccc1	.	.	.	.	-14.3	.
COc1ccc(/C=C/C(=O)c2ccc(O)cc2)cc1	21.1	10.3	-0.9	0.2	0.1	75.3*
Cc1ccccc1C(=O)N1CCN(c2ccc(NC(=O)c3ccc([N+](=O)[O-])o3)cc2)CC1	.	.	.	.	71.4*	.
Brc1ccc(-c2ncc(-c3ccccc3)cn2)cc1	-1.5	-7.2	-2.0	0.7	10.5	32.4
O=c1c2cccc3c2c(nn1CN1CCOCC1)-c1ccccc1-3	7.2	15.8	0.7	1	-4.7	-3.7
CCOc1ccc(OCc2cccc(C(=O)N3CCCCCC3)c2)cc1	26.6	-10.1	3.0	0.3	43.7	66.6*
COc1cc(/C=C2\C(=O)N(c3ccc(NC(C)=O)cc3)N=C2c2ccccc2)ccc1O	-8.4	1.8	-0.5	1	-3.2	3.4
OC(c1ccc(-c2ccccc2)cc1)c1ncc(-c2ccccc2F)[nH]1 (configuration not stated)	.	.	.	.	2.7	.
CSc1ccccc1C(=O)NCc1ccc(F)cc1	11.6	73.7*	-2.0	1.1	-4.0	-7.8
O=S(=O)(Nc1ccc(S(=O)(=O)Nc2ccccc2)cc1)c1ccccc1	-4.5	-5.9	9.2*	1	10.0	0.2
